# Published values of several laboratories.
# Protocols differ between the studies behind these lines.
# Target: Serine/threonine-protein kinase SIK2 (SIK2, Homo sapiens, UniProt Q9H0K1)
Structure (SMILES),observed,action,method,tested at,measurement,result
CC(C)(C)c1nc2c(s1)c1nc(N)ncc1c1ccc(NS(=O)(=O)c3c(F)cccc3F)c(F)c12,enzyme activity,inhibitor,radiometric,1 µM,remaining activity,101%
C[S+]([O-])c1ccc(-c2nc(-c3ccncc3)c(-c3ccc(F)cc3)[nH]2)cc1 (stereo not shown),cell-free assay,,,0.5 µM,remaining signal,82.1%
O=C(Nc1cnn(-c2csc(C(=O)NC3COC3)c2)c1)Nc1c(F)cccc1Cl,enzyme activity,inhibitor,,5 µM,remaining activity,95.8%
CCCS(=O)(=O)Nc1ccc(F)c(C(=O)c2c[nH]c3ncc(-c4ccc(Cl)cc4)cc23)c1F,enzyme activity,inhibitor,,1 µM,inhibition,< 10%
CN([C@@H]1CCc2c(CC(=O)O)c3cc(S(C)(=O)=O)ccc3n2C1)S(=O)(=O)c1ccc(F)cc1,cell-free assay,,competition with immobilised ligand,1 µM,remaining binding,93%
CC/C(=N\NC(=O)NCc1cccc(O)c1)c1ccc(O)c(C)c1O,enzyme activity,inhibitor,,0.1 µM,inhibition,-5.5%
CCOc1cc(-c2nncn2C)ccc1Nc1ncc2cc(C)nc(NCC(C)(C)C)c2n1,enzyme activity,inhibitor,FRET,1 µM,inhibition,< 15%
COc1cc(/C=C/C(=O)CC(=O)/C=C/c2ccc(O)c(OC)c2)ccc1O,enzyme activity,inhibitor,,1 µM,activity vs control,83%
COc1cc2ncnc(Nc3ccc(Oc4ccccc4)cc3C)c2cc1OC,enzyme activity,inhibitor,,1 µM,inhibition,3%
CN(C)C(=O)Cn1cc(-c2nc(C3(c4ccc(-c5cnc(N)nc5)cc4)CC3)no2)cn1,cell-free assay,,competition with immobilised ligand,1 µM,remaining binding,100%
COc1cc(Cl)c(C(=O)N[C@@H](CN[C@H]2CC[C@@H](N)CC2)Cc2ccc(C#N)cc2)cc1-c1ccc(CN[C@H](C)c2ccc(C)cc2)o1,enzyme activity,inhibitor,,1 µM,remaining activity,96%
CNC(=O)Nc1ccc2c(c1)[C@@]1(CC2)OC(=O)N(CC(=O)N(Cc2ccc(F)cc2)[C@@H](C)C(F)(F)F)C1=O,cell-free assay,,competition with immobilised ligand,1 µM,remaining binding,88%
FC(F)(F)Oc1cccc(-c2cnc3ccc(-c4ccncc4)nn23)c1,enzyme activity,inhibitor,radiometric,5 µM,activity vs control,69%
CNCc1ccccc1-c1csc([C@@H](C)Nc2nc(C)nc3cc(OC)c(OC)cc23)c1,cell-free assay,,competition with immobilised ligand,1 µM,remaining binding,100%
O=C1NC(=O)c2cc(Nc3ccc(F)cc3)c(Nc3ccc(F)cc3)cc21,cell-free assay,,,0.5 µM,remaining signal,103%
Cc1cc(NC(=O)c2cccc(S(F)(F)(F)(F)F)c2)cc(-n2ccn3nc(-c4cccnc4)cc23)c1,cell-free assay,,competition with immobilised ligand,1 µM,remaining binding,100%
CCN(CC)CCNC(=O)c1c(C)[nH]c(/C=C2\C(=O)Nc3ccc(F)cc32)c1C,cell-free assay,,,0.5 µM,remaining signal,27.8%
Cc1nc(C2CCN(C(=O)c3ccc(OC(F)(F)F)cc3N)CC2)c2ncc(N3CCN(C)CC3)cc2n1,cell-free assay,,competition with immobilised ligand,1 µM,remaining binding,100%
COc1cc(-c2cc(-c3ccc(N4CCNCC4)cc3)cnc2N)cc(OC)c1OC,enzyme activity,inhibitor,,0.1 µM,inhibition,66%
